Data published in the RNAGym collection of RNA variant scans (doi:10.1126/science.aae0568).
Variants at the floor of the assay were thinned out.

B1: tRNA (parent)
chain: GUUCCGUUGGCGUAAUGGUAACGCGUCUCCCUCCUAAGGAGAAGACUGCGGGUUCGAGUCCCGUACGGAACG

Variants of: B1
Experiment: yeast fitness relative to wild type (ratio to wild type); higher = fitter; tRNA-Arg(CCU), competitive growth, 37 C, YPD
Method in brief: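 For this measurement, the tRNA-Arg(CCU) gene was varied by chemical synthesis at a 3% per-site mutation rate across 69 sites, and each variant was placed at the native genomic locus in Saccharomyces cerevisiae. The pooled strains went through a 24-hour competition in YPD at 37°C in six parallel replicates, with amplicons from start and end populations read by 100-nucleotide paired-end sequencing. Darwinian fitness relative to wild type followed from the change in each genotype's frequency. Genotypes needed ≥ 100 starting reads, and estimates < 0.5 were set to 0.5.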

First: GUUCCGUUGGGGUAAUGGGAACGCGUCUCCCUCCUAAGGAGAAGACUGCGGGUUCGAGUCCCGUACGGAACG [C11G U19G]
Second: GUUCCGUUGGCGUAAUGGUAACGCGUCUCCCUCCUAAGGAGAAGACUGCGGGUUCGAGUCUCGUACGGUACG [C61U A69U]
The yeast fitness of the first is lower: 0.577 for the first, 1.02 for the second.

Going from GUGACGUUAGCGUAAUGGUAACGCGUCUCCCUCCUAAGGAGAAGACUGCGGGUUCAAGUCGCGUACGGAACG [U3G C4A G9A G56A C61G] to GUUCCGUUGGCGUACUGAUAACGCGUCUCCCUCCUAAGGAGAAGACUGCGGGUUCGAGUCCCGUACGGAACG [A15C G18A], the yeast fitness rises from at most 0.5 to 0.74.

Going from GUUUCGUUGGCGUGAUGGUAACGCGUCUCCCUCCUAAGGAGAAGAGUGCGGGUUCGAGUCCCGUACGGAACG [C4U A14G C46G] to GUUCCGUUGGCGUAAUGGUAUCGCGUCUCCCUCCUAAGGAGAAGACUGAGGGUUCGAGUCCGGUACGUAACG [A21U C49A C62G G68U], the yeast fitness falls from 0.659 to 0.626.

Going from GUUCCGUUGGCGUAAUGGUAACGCGUCUCCCUCCUAAGGAGAAGACUGCGGGUUCGUGUCCCGUAUGGAACG [A57U C66U] to GUUCCGUUGGCGUAAUGGUAAGGCGUCUCCCUCCUAAGGAGAAGACUGCGGGCUCGAGUCCCGUCCGGAACG [C22G U53C A65C], the yeast fitness falls from 0.583 to 0.558.

First: GUUCCGUUGGCGUAAUGGUCACGGGUAUCCCUCCUAAGGAGAAGACUGCGCGUUCGAGUCUCGUACGGAACG [A20C C24G C27A G51C C61U]
Second: GUUCAGUUGGCGUAAUGGUGACGCGUCUCCCGCCUAAGGAGACGUCUGCGGGUUCGAGUCCCGUACGGAACG [C5A A20G U32G A43C A45U]
The yeast fitness of the first is higher: 0.586 for the first, at most 0.5 for the second.

Going from GUUCCGUUGGCGUUAUGGUAACGCGUCUCCCUCCUAAGGAGAACACUGCGGAUUCGAGCCCCGGACGGAACG [A14U G44C G52A U59C U64G] to GAUCCCCUGGCAUAAUGGUAACGCGUCUCACUCCUAAGGAGAAAACUGCGGGUUCGAGUCCCGUAAGGAACG [U2A G6C U7C G12A C30A G44A C66A], the yeast fitness falls from 0.646 to at most 0.5.

Compared with GUUCCGUUGGCGAAAUGGUAACGCGUCUCCCUCCUAAGGAGAGGGCUGCCGGUUCGAGUACCGUACGGCACG [U13A A43G A45G G50C C60A A69C], GUUCCGUCGGCGUAAUGGUAACGCGUCUCCCUCCUAAGGAGAAAACUGCGGGCUUGAGUCCCGUACGGAUCG [U8C G44A U53C C55U A70U] is lower in yeast fitness: 0.534 for the first, at most 0.5 for the second.

GUUCCGUUGGCGUAAUGGUAACGCGUCUCCCUCCUAACGAGAAGUCUGCGGGUUCGAGUCCCCUAGGGAACG [G38C A45U G63C C66G] and GUUCCGUUGGCGUAAUAGUAACGCGUCACCCUCCUAGGGAGAAGACUGCGGGUUCGAGUCCCGUACGGAACG [G17A U28A A37G] cannot be ordered by yeast fitness: at most 0.5 for the first, at most 0.5 for the second.

Compared with GUUCCGUUGGCGUAAUGGUAACGCGUCUCCCUCCUAAGGAGCCGACUGCGGGUUGGGGUCCCGUACGGAACG [A42C A43C C55G A57G], GUUCCGUUCGCGCAAUGGUAACGCGUCUCCGUCCUAAGGAGAAGACUGCGGGUUCGAGUCCCGUUCGGAACG [G9C U13C C31G A65U] is lower in yeast fitness: 0.641 for the first, at most 0.5 for the second.

GUUCUGUUGGCGUAAUGGUAAUGCGUCUCCCUUCUAAGGAGAAGACUGCGGGUUCGAGUCCCGUACGGACCG [C5U C22U C33U A70C] and GUUCCGUUGGCGUAAUGGUAACGCGUCUCCCUCGUAAGGAGAAGACUGCGGGUUCGAGACCCGUACGAAACG [C34G U59A G68A] cannot be ordered by yeast fitness: at most 0.5 for the first, at most 0.5 for the second.

GUUCCGUUGGCGUAAUGGUAACGCGUCUCCCUCCAAUGGAGAAGACUGCGGAUUCGAGCCCCGUAAAGAACG [U35A A37U G52A U59C C66A G67A] and GUUCCGUUGGCGUAAUGGUAACGCGUUUCCCUCCUAAGGAGAAGACUGCGCGUUAGAGUCCCGUACGGAACG [C27U G51C C55A] cannot be ordered by yeast fitness: at most 0.5 for the first, at most 0.5 for the second.

GUUCCGUUGCCGUAAUGGUAACGCGUCUCCCUACUAAGGAGAAGACUACGGGUUCGAGUCCCGUACGGAACG [G10C C33A G48A] and GUUCCGUUGGUGUAAUGGUAACGCGUCUCCCUCCUAAGGAGAAGACUGCAGGUUCGAGUCCCGUAAGGAACG [C11U G50A C66A] cannot be ordered by yeast fitness: at most 0.5 for the first, at most 0.5 for the second.

Compared with GUUCCGUUGGCGUAAUGGUAACGCGUCUCCCUCAUAAGCAGAAGACUGCGGGUUCGAGUCCCGUACGGAACG [C34A G39C], GUUCCGUUGGCAUAAUGGUAACGCGUCUCCCUCCUAAGGAGAUGCCUGCGGGUUCGAGUCCCGUACGGAACG [G12A A43U A45C] is lower in yeast fitness: 0.792 for the first, at most 0.5 for the second.

GUUCCCUUGGCGUAAUGGUAACGCGUCUCCCUUCUAAGGAGAAGACUGCGGGUUCGAGUCCUGUACGGAACG [G6C C33U C62U] and GUUCCGUUAGAGUAAUGGUAACGCGUCUCCCUCCUAACGCGAAGACUGCGGGUUCGAGUCCCGUACGGAACG [G9A C11A G38C A40C] cannot be ordered by yeast fitness: at most 0.5 for the first, at most 0.5 for the second.

Going from GUUCCGUCGGCGUAAUGGUAACGCGUCUCCCUCCUAAGGAGAAGCUUGCGGGUUCGAGUCCCGUACGGAACG [U8C A45C C46U] to GUUCCGUUGGCGUAAUGGUAACGCGUUUCCCUCCUAGCGAGACGACUGCGGGUUCGAGUCCGGUACGGAACG [C27U A37G G38C A43C C62G], the yeast fitness falls from 0.716 to 0.508.

GUCCCGUUGGUGUAAUCGUAAAGGGUCCCCCUACUAAGGAGAAGACUGCGGGUUCGAGUCCCGUACGGAACG [U3C C11U G17C C22A C24G U28C C33A] and GUUCCGUUGGCGUAAUGGUAACGCGUGUCCCUCCUAAAGAGAAGACUGCGGGUUCGAGUCCCGUACGGAUCG [C27G G38A A70U] cannot be ordered by yeast fitness: at most 0.5 for the first, at most 0.5 for the second.

GUUCCGUUGGUGUAAUGGAAACGCGUCUCCCUCCUAAGGAAAAGACUGCGGGUUCGAGUGCCGUGCGGAACG [C11U U19A G41A C60G A65G] and GUUCCGUUGGCGUAAUAGUAACGCGUCUCCCUGCUAAGGUGAAGGCUGCGGGUUCGAGUCCCGUGCGGAACG [G17A C33G A40U A45G A65G] cannot be ordered by yeast fitness: at most 0.5 for the first, at most 0.5 for the second.

Compared with GUUCCGUUGGCGUAAUGGUAACCCGUCUGCCUCCUAAGGAGAUGACUGCAGGUUCGAGUCCCGUACGGAUCG [G23C C29G A43U G50A A70U], GUUCCGUUGGCGUAAUGGUAACGCGUCUCCCUCCUAAGGCGAAGCCUGCGGGUUCGAGUCCCGUACGGAACG [A40C A45C] is higher in yeast fitness: at most 0.5 for the first, 0.616 for the second.

Compared with GUUCCGUUGGCGUAAUGGUUACGCGUCUCCCUCCUAAGGUGAAGACUGCGGGUUCGAGACCCGUACGGAACG [A20U A40U U59A], GUUUCGUUGGCGUAAUGGUAACGCGUCUCCCUCCUAAGGAGAAGACUGCGGGUUCGACUCCCGUACGGCACG [C4U G58C A69C] is higher in yeast fitness: at most 0.5 for the first, 0.765 for the second.
